Results published in ChEMBL document CHEMBL4311977, “Design and synthesis of parthenolide and 5-fluorouracil conjugates as potential anticancer agents against drug resistant hepatocellular carcinoma” (Eur J Med Chem, 2019).
pIC50: −log10 of the molar value. Active and inactive are the calls of the source. The rule behind the calls is not given here.

Tests used:
NIH3T3 = experiment: Cytotoxicity against mouse 3T3 cells; format: cell-based
Bel7402/5-FU [1] = experiment: Induction of apoptosis in human Bel7402/5-FU assessed as necrotic cells at 5 uM incubated for 48 hrs by annexinV-FITC/propidium iodide staining based flow cytometry (reference value: 0.157 %)
Bel7402/5-FU [2] = experiment: Down regulation of ABCC1 expression in human Bel7402/5-FU cells incubated for 24 hrs by western blot analysis; format: functional, cell-based
In short: (§1)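 Bel-7402/5-FU cells were seeded at 5 × 10⁵ per well and left 12 h, then treated with four concentrations (0.5, 1, 2, 5) for 24 h. Cells were PBS-washed and lysed in RIPA on ice for 30 min, then denatured at 100 °C for 5 min. Lysates went through SDS-PAGE and PVDF transfer, 5% milk blocking for 1 h at room temperature, primary antibodies, and HRP secondary for 2 h at room temperature.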

Bel7402/5-FU [3] = experiment: Induction of apoptosis in human Bel7402/5-FU cells assessed as increase in cytochrome C level at 0.5 to 5 uM incubated for 24 hrs by Western blot analysis; format: functional, cell-based; in short: as §1
Bel7402/5-FU [4] = experiment: Down regulation of Pgp expression in human Bel7402/5-FU cells at 0.5 uM incubated for 24 hrs by flow cytometry
Bel-7402 = experiment: Antiproliferative activity against human Bel7402 incubated for 72 hrs by MTT assay; format: functional, cell-based; details: Bel-7402, 72 h
In short: (§2)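 Bel-7402 and its 5-FU-resistant subline were kept in RPMI-1640 with 10% FBS and 1% penicillin/streptomycin at 37 °C under 5% CO2. Cells were seeded at 5000 per well and left for 12 h, then exposed to a concentration series for 72 h. MTT stock (5 mg/mL) was added for 4 h and the product dissolved in DMSO. OD was read at 570 nm and IC50 obtained by curve fitting.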

Bel7402/5-FU [5] = experiment: Induction of apoptosis in human Bel7402/5-FU assessed as late apoptotic cells at 5 uM incubated for 48 hrs by annexinV-FITC/propidium iodide staining based flow cytometry (reference value: 0.945 %)
Bel7402/5-FU [6] = experiment: Induction of apoptosis in human Bel7402/5-FU assessed as apoptotic cells at 0.5 uM incubated for 48 hrs by annexinV-FITC/propidium iodide staining based flow cytometry (reference value: 3.37 +/- 0.47 %)
Bel7402/5-FU [7] = experiment: Induction of apoptosis in human Bel7402/5-FU cells assessed as upregulation of Bim expression at 0.5 to 5 uM incubated for 24 hrs by Western blot analysis; format: functional, cell-based; in short: as §1
Bel7402/5-FU [8] = experiment: Induction of apoptosis in human Bel7402/5-FU assessed as viable cells at 2.5 uM incubated for 48 hrs by annexinV-FITC/propidium iodide staining based flow cytometry (reference value: 96.9 to 97.1 %)
Bel7402/5-FU [9] = experiment: Induction of apoptosis in human Bel7402/5-FU assessed as early apoptotic cells at 1 uM incubated for 48 hrs by annexinV-FITC/propidium iodide staining based flow cytometry (reference value: 20.1 to 20.3 %)
Bel7402/5-FU [10] = experiment: Induction of apoptosis in human Bel7402/5-FU assessed as late apoptotic cells at 1 uM incubated for 48 hrs by annexinV-FITC/propidium iodide staining based flow cytometry (reference value: 0.268 to 0.945 %)
Bel7402/5-FU [11] = experiment: Induction of apoptosis in human Bel7402/5-FU assessed as apoptotic cells at 1 uM incubated for 48 hrs by annexinV-FITC/propidium iodide staining based flow cytometry (reference value: 3.37 +/- 0.47 %)
Bel7402/5-FU [12] = experiment: Induction of apoptosis in human Bel7402/5-FU cells assessed as activation of caspase-3 at 0.5 to 5 uM incubated for 24 hrs by Western blot analysis; format: functional, cell-based; in short: as §1
Bel7402/5-FU [13] = experiment: Potency index, ratio of parthenolide IC50 to compound IC50 for antiproliferative activity against human Bel7402/5-FU cells; format: functional
Bel7402/5-FU [14] = experiment: Increase in ADR intracellular accumulation in human Bel7402/5-FU cells preincubated for 24 hrs followed by adriamycin addition measured after 1 hr by flow cytometry
Bel7402/5-FU [15] = experiment: Antiproliferative activity against human Bel7402/5-FU incubated for 72 hrs by MTT assay; format: functional, cell-based; in short: as §2
Bel7402/5-FU [16] = experiment: Induction of apoptosis in human Bel7402/5-FU assessed as early apoptotic cells at 2.5 uM incubated for 48 hrs by annexinV-FITC/propidium iodide staining based flow cytometry (reference value: 20.1 to 20.3 %)
Bel7402/5-FU [17] = experiment: Induction of apoptosis in human Bel7402/5-FU cells assessed as downregulation of Bcl-xl expression at 0.5 to 5 uM incubated for 24 hrs by Western blot analysis; format: functional, cell-based; in short: as §1
Bel7402/5-FU [18] = experiment: Induction of apoptosis in human Bel7402/5-FU assessed as apoptotic cells at 2.5 uM incubated for 48 hrs by annexinV-FITC/propidium iodide staining based flow cytometry (reference value: 3.37 +/- 0.47 %)
Bel7402/5-FU [19] = experiment: Down regulation of MDR1 expression in human Bel7402/5-FU cells incubated for 24 hrs by western blot analysis; format: functional, cell-based; in short: as §1
[20] = Therapeutic index, ratio of IC50 for mouse 3T3 cells to IC50 for human Bel7402/5-FU cells; format: toxicity; details: mouse 3T3 cells versus human Bel7402/5-FU cells, read-out: TI
Bel7402/5-FU [21] = experiment: Induction of apoptosis in human Bel7402/5-FU assessed as early apoptotic cells at 5 uM incubated for 48 hrs by annexinV-FITC/propidium iodide staining based flow cytometry (reference value: 20.1 %)
Bel7402/5-FU [22] = experiment: Induction of apoptosis in human Bel7402/5-FU cells assessed as upregulation of Bax expression at 0.5 to 5 uM incubated for 24 hrs by Western blot analysis; format: functional, cell-based; in short: as §1
Bel7402/5-FU [23] = experiment: Induction of apoptosis in human Bel7402/5-FU assessed as apoptotic cells at 5 uM incubated for 48 hrs by annexinV-FITC/propidium iodide staining based flow cytometry (reference value: 3.37 +/- 0.47 %)
Bel7402/5-FU [24] = experiment: Induction of apoptosis in human Bel7402/5-FU cells assessed as downregulation of Bcl-2 expression at 0.5 to 5 uM incubated for 24 hrs by Western blot analysis; format: functional, cell-based; in short: as §1
Bel7402/5-FU [25] = experiment: Induction of apoptosis in human Bel7402/5-FU cells assessed as activation of caspase-9 at 0.5 to 5 uM incubated for 24 hrs by Western blot analysis; format: functional, cell-based; in short: as §1

C=C1C(=O)O[C@H]2[C@H]1CC/C(COC(=O)Cn1cc(F)c(=O)n(Cc3ccc(C(F)(F)F)cc3)c1=O)=C\CC[C@@]1(C)O[C@@H]21
pIC50 (NIH3T3): 5.28
Activity (Bel7402/5-FU [1]): 1.49 - 1.75%
Activity (Bel7402/5-FU [2]): Dose-dependent effect
Activity (Bel7402/5-FU [3]): Active
Activity (Bel7402/5-FU [4]): Active
pIC50 (Bel-7402): 5.65
Activity (Bel7402/5-FU [5]): 19.5 - 46.1%
Activity (Bel7402/5-FU [6]): 3.97%
Activity (Bel7402/5-FU [7]): Active
viability at 2.5 µM (Bel7402/5-FU [8]): 85.6%
Activity (Bel7402/5-FU [9]): 3.5%
Activity (Bel7402/5-FU [10]): 0.909%
Activity (Bel7402/5-FU [11]): 4.9%
Activity (Bel7402/5-FU [12]): Active
Ratio IC50 (Bel7402/5-FU [13]): 5.8
Activity (Bel7402/5-FU [14]): Dose-dependent effect
pIC50 (Bel7402/5-FU [15]): 5.65
Activity (Bel7402/5-FU [16]): 7.75%
Activity (Bel7402/5-FU [17]): Active
Activity (Bel7402/5-FU [18]): 14.43%
Activity (Bel7402/5-FU [19]): Dose-dependent effect
selectivity ratio [20]: 2.3
Activity (Bel7402/5-FU [21]): 18.1 - 82.7%
Activity (Bel7402/5-FU [22]): Active
Activity (Bel7402/5-FU [23]): 77.97%
Activity (Bel7402/5-FU [24]): Active
Activity (Bel7402/5-FU [25]): Active
